Read-outs that look alike come from different tables or passages of the source.
B1: paxillin^133–290 (LD2–LD4 region of chicken paxillin) (domain or fragment, UniProt P49024 133-290, looked up)
chain: MTSTSLGSNLSELDRLLLELNAVQHNPPSGFSADEVSRSPSLPNVTGPHYVIPESSSSAGGKAAPPTKEKPKRNGGRGIEDVRPSVESLLDELESSVPSPVPAITVSQGEVSSPQRVNASQQQTRISASSATRELDELMASLSDFKFMAQGKAGGSSS
B2: paxillin^133–290: chicken paxillin residues 133–290, truncated construct comprising LD motifs 2, 3 and 4, N-terminal His-tag (protein)
chain: B1 chain
modifications: left off: His-tag, N-terminal, kept
B3: Pyk2 focal adhesion-targeting (Pyk2-FAT) domain (domain or fragment, human, UniProt Q14289 871-1005, looked up)
chain: ANLDRTDDLVYLNVMELVRAVLELKNELCQLPPEGYVVVVKNVGLTLRKLIGSVDDLLPSLPSSSRTEIEGTQKLLNKDLAELINKMRLAQQNAVTSLSEECKRQMLTASHTLAVDAKNLLDAVDQAKVLANLAH
B4: Pyk2-FAT: FAT domain of human Pyk2 (residues 871–1005), N-terminal His6-tag (protein)
chain: B3 chain
modifications: left off: His6, N-terminal, state not stated
B5: paxillin^212–282: paxillin construct LD3–LD4 (protein)
chain: EDVRPSVESLLDELESSVPSPVPAITVSQGEVSSPQRVNASQQQTRISASSATRELDELMASLSDFKFMAQGK
B6: paxillin^133–242: paxillin construct LD2–LD3 (protein)
chain: MTSTSLGSNLSELDRLLLELNAVQHNPPSGFSADEVSRSPSLPNVTGPHYVIPESSSSAGGKAAPPTKEKPKRNGGRGIEDVRPSVESLLDELESSVPSPVPAITVSQGE

How the values were obtained:
[1] = test system: Pyk2-FAT; experiment: Isothermal titration calorimetry; assay type: binding, human; conditions: for binding to Pyk2-FAT (qualitative, ITC): 20 mM MES, pH 6.2, 25°C
Method in brief: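 Human Pyk2 FAT domain (residues 871–1005) with an N-terminal His6 tag, expressed in E. coli BL21(DE3) and purified by Ni-affinity then gel filtration. The cell held 10 μM protein in 20 mM MES, pH 6.2. The syringe held chicken paxillin LD-motif peptides (100 μM) or the His-tagged paxillin 133–290 fragment (50 μM). Solutions degassed; 2 μl injections, 120 s apart, at 25°C. Ligand-into-buffer heats subtracted. Fits used one-site or two-site sequential models. Run in duplicate.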

[2] = test system: FAK-FAT; conditions: cited from earlier work
[3] = test system: Pyk2-FAT; experiment: H/D exchange NMR of Pyk2-FAT complexes; set-up: species or system human; conditions: H/D exchange in D2O, fast 15N-HSQC, up to 10 h
Method in brief: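 15N-labelled Pyk2-FAT complexes (400–500 μM, 20 mM MES pH 6.2) were lyophilized and rehydrated in D2O. FAST 1H-15N HSQC spectra were recorded at intervals up to 10 h at 305 K. HSQC spectra in H2O before and after exchange checked structural integrity.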

[4] = test system: FAT-like domain from G-protein-coupled receptor kinase-interacting protein 1 (GIT1); conditions: ref [41]; cited from earlier work
[5] = test system: Pyk2-FAT; experiment: NMR titration / chemical shift perturbation of 15N-labeled Pyk2-FAT; assay type: binding, human; conditions: 15N-HSQC/TROSY titration, Pyk2-FAT:ligand 1:0.2 to 1:2, 20 mM MES, pH 6.2, 305K
Method in brief: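 15N-labeled Pyk2-FAT (400–500 μM in 20 mM MES, pH 6.2) titrated at 305 K with chicken LD peptides at protein:peptide ratios of 1:0.2 to 1:2. Peptide stocks were in dialysis buffer, pH readjusted to 6.2. 15N-HSQC spectra recorded at 600/800 MHz. Weighted shift Δav = [(ΔH² + (ΔN/5)²)/2]^1/2. For PRE, MTSL-labeled peptides were added at 1:0.2 and Iox/Ired taken after ascorbate reduction.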

[6] = test system: Pyk2-FAT; experiment: Steady-state 1H-15N heteronuclear NOE; set-up: species or system human; conditions: 600 MHz, 305 K; relative to free Pyk2-FAT, loop regions
Method in brief: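 Steady-state 1H-15N heteronuclear NOE was measured at 600 MHz, 305 K on 15N-labelled Pyk2-FAT, free and bound to LD-motif peptide. Protein was at 400–500 μM in 20 mM MES pH 6.2. NOE values were taken as peak-intensity ratios of 1H-saturated to unsaturated spectra.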

[7] = test system: Pyk2-FAT; experiment: Sedimentation equilibrium AUC; assay type: binding, human; conditions: AUC-SE; for Kd: two site hetero-association model (A+B+B↔ABB), 1:2 Pyk2-FAT to peptide, 20 mM MES, pH 6.2, 4 °C, Monte Carlo error, 500 iterations, confidence level 0.68
Method in brief: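 Sedimentation equilibrium at 4 °C in 20 mM MES, 50 mM NaCl, pH 6.2. Rotor speeds 18.4, 26.9 and 46k rpm, equilibrium reached at 30, 26 and 18 h. Loading 35–96 μM. Absorbance read at 280 and 230 nm, 0.001 cm radial steps, 20 replicates per point. Global least-squares fit across speeds to the A+B+B↔ABB model.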

[8] = target: B3; experiment: ITC
[9] = Sedimentation velocity AUC; assay type: physicochemical; conditions: for percentage protein amount in c(s) peak: 20 °C, 50,000 rpm; for f/f0 (weight-average frictional ratio): best-fit from c(s) distribution, 20 °C
Method in brief: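 Sedimentation velocity at 50,000 rpm and 20°C in 20 mM MES, pH 6.2, with or without 50 mM NaCl. Partial specific volumes calculated from sequence. Rayleigh interference scans taken every 1.0 min over 10 h. Data fitted to a c(s) distribution model. The s-value is the ordinate maximum of each c(s) peak; percentage protein amount is reported per peak.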

[10] = test system: Pyk2-FAT; experiment: Reverse NMR titration: unlabeled Pyk2-FAT added to 15N-labeled paxillin ligand; assay type: binding, human; conditions: 1H-15N HSQC/TROSY, ratios up to 1:2, 20 mM MES, pH 6.2
Method in brief: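 Unlabelled Pyk2-FAT was titrated into a 15N-labelled ligand in 20 mM MES pH 6.2, with 15N-1H HSQC spectra at 600/800 MHz and 305 K. Ligands were an expressed chicken paxillin 139–163 peptide or His-tagged chicken paxillin 133–290. […] Ratios were 1:0.2–1:2.0.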

[11] = target: B1; experiment: AUC
[12] = target: B1; experiment: ITC
[13] = target: B3; experiment: AUC

For “LD3: paxillin derived peptide LD3 (chicken paxillin; residues 217–237), chemically synthesized (SVESLLDELESSVPSPVPAIT)”, the “binding to Pyk2-FAT (qualitative, ITC)” value [1] was “very weak compared to LD2 and LD4 peptides”.

In the case of “LD4: paxillin derived peptide LD4 (chicken paxillin; residues 262–278), chemically synthesized (SATRELDELMASLSDFK)”, the “preferred binding site on FAK-FAT” value ([2]; ref [39] (b5), [39], [40]) is listed as “binds to the H2/H3 site”, the “LD4 binding to the FAK FAT H1/H4 site” value ([2]; ref [40]) is listed as “defective” and the “amide H/D exchange protection of Pyk2-FAT in complex” value [3] is listed as “residues from H2/H3 and H1/H4 were protected even after 10 hrs”. The “binding site on GIT1 FAT-like domain” value [4] was “located exclusively at the H1/H4 surface”, the “binding sites / site preference on Pyk2-FAT by NMR” value [5] was “H2/H3 is the stronger binding site” and the “steady-state 1H-15N NOE of Pyk2-FAT amides upon ligand binding” value [6] was “significantly increased relative to free Pyk2-FAT”. For the same molecule, the “affinity preference for H2/H3 site over H1/H4 site of Pyk2-FAT” value ([1]; from ITC and AUC studies) was 5 fold, the “global free energy difference between first and second sites (ΔGAB and ΔGABB)” value ([7]; 1:2 stoichiometry, two-site hetero-association model) was -0.77 kcal/mol and the “Delta G, single site (1:1)” value ([7]; single site hetero-association model, T = 277.149994K, RT = 0.551kcal/mol) was -7.52 kcal/mol. For the same molecule, the “Delta G, first binding site (1:2)” value ([7]; two site hetero-association model, first site, T = 277.149994K, RT = 0.551kcal/mol) was -7.47 kcal/mol, the “Delta G, second binding site (both occupied)” value ([7]; two site hetero-association model, second site, T = 277.149994K, RT = 0.551kcal/mol) was -6.70 kcal/mol and the Kd ([7]; read-out: KAB (first site), 1:2 stoichiometry) was 1290 ± 90 nM. The Kd ([7]; read-out: KABB (second site), 1:2 stoichiometry) was 5180 ± 360 nM.

For GSNLSELDRLLLELNAVQHNPPSGF (peptide, UniProt P49024 139-163, looked up) [paxillin LD2 peptide (chicken paxillin residues 139-163)], the “dH, first site” value [8] was -2.4 ± 0.1 kcal/mol and the “dH, second site” value [8] was 0.3 ± 0.1 kcal/mol.

For B1, the dH [8] was -5 ± 0.1 kcal/mol and the “stoichiometry N” value [8] was 1.2.

For B2, the “increase of binding affinity for FAK FAT relative to LD2 or LD4 peptides alone” value ([2]; similar paxillin^133–290 construct, ref [35]) is listed as 10 fold, the “oligomerization state of unbound protein” value [9] is listed as “appears to form some soluble associated species (oligomers) of undetermined stoichiometry’s, but the main species appears to be a monomer” and the “percentage protein amount in c(s) peak” value [9] is listed as 48%. For the same molecule, the “f/f0 (weight-average frictional ratio)” value [9] was 1.70, the “f/f0 (weight-average frictional ratio)” value ([9]; listed as paxillin) was 1.7 and the “apparent molecular mass of the 1:1 complex” value ([9]; theoretical 33,706 Da) was 30.20 kDa. For the same molecule, the “binding sites / site preference on Pyk2-FAT by NMR” value [5] was “binding preference for H2/H3” and the “effect of unlabeled Pyk2-FAT on resonances of 15N-labeled ligand” value [10] was “several peaks from the LD2 and LD4 regions disappeared beyond detection”.

B3 showed a Kd [11] of 400 nM and a Kd [12] of 1800 ± 100 nM.

With B4 the “percentage protein amount in c(s) peak” value [9] was 99% and the “f/f0 (weight-average frictional ratio)” value [9] was 1.34.

In the case of B5, the “binding to Pyk2-FAT (qualitative, ITC)” value [1] is reported as “two-site sequential binding model”.

With B6 the “binding to Pyk2-FAT (qualitative, ITC)” value [1] was “two-site sequential binding model”.

In the case of SATRELDELMASLSDFK (peptide, UniProt P49024 262-278, looked up) [paxillin LD4 peptide (chicken paxillin residues 262-278)], the Kd [13] is reported as 1170 nM, the “dH, first site” value [8] is reported as -2.8 ± 0.2 kcal/mol and the “dH, second site” value [8] is reported as 0.9 ± 0.3 kcal/mol.

— publication PMC4267758 (Journal of molecular biology, 2014)
